p97 ATPase inh = inhibitors of human p97 ATPase, primary screen, biochemical. Transitional endoplasmic reticulum ATPase (Homo sapiens), P55072. recombinant p97 ATPase, Kinase-Glo ATP luminescence, 3 h. inhibition, % at 8 µM. hit rate 0.42% among 220,000. AID 1481, 2009; in the data active = inhibition above about 15%
Target sequence (P55072 whole entry, looked up): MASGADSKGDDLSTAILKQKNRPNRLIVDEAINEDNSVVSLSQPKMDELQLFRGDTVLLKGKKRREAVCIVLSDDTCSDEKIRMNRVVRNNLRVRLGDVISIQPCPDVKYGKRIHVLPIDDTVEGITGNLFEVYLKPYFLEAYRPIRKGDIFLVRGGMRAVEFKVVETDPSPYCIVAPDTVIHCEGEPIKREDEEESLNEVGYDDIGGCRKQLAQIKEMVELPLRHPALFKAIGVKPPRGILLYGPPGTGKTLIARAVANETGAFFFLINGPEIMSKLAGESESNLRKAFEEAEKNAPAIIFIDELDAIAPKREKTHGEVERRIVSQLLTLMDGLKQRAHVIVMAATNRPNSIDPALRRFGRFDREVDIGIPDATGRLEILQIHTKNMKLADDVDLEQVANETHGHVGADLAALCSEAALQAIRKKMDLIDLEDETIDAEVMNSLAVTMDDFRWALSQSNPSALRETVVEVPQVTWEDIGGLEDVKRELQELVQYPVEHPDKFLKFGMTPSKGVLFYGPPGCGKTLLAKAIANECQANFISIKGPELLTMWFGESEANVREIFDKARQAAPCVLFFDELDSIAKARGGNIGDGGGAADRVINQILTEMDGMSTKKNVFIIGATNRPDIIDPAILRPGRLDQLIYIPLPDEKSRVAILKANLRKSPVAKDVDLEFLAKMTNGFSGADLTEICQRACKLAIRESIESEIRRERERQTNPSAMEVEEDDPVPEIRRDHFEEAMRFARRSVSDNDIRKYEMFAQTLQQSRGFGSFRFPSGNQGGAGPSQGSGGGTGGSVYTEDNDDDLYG
p47phox inh = p47phox/p22phox peptide binding inhibitors, primary screen, biochemical, uHTS, NADPH oxidase regulatory subunit; Neutrophil cytosol factor 1 (Homo sapiens), P14598; hit rate 0.53% among 220,000; inhibition, % at 24.7 µM; fluorescence polarization, 2 h
Tb MetRS inh = T. brucei MetRS inhibitors, primary screen, biochemical, luminescence. methionyl-tRNA synthetase (Trypanosoma brucei brucei). inhibition, % at 11.9 µM. purified T. brucei MetRS, ATP depletion, Kinase-Glo luminescence. AID 624268, 2012. hit rate 0.4% among 360,000;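 active = inhibition above a per-plate cutoff of the control wells' mean inhibition plus 3 SD, cut at about 5.5% in these data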
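Test system: purified T. brucei MetRS enzyme. Also added: ATP, methionine and E. coli bulk tRNA substrates. Compound: 11.9 µM single point. Schedule: 15 min enzyme-compound preincubation, 2 h reaction, 10 min detection, 25 °C. Signal: luciferase luminescence of residual ATP, Kinase-Glo. Evaluation: percent inhibition versus plate control medians. Controls: DMSO wells, low control.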
14-3-3 Bad inh = inhibitors of 14-3-3 zeta/Bad binding, primary screen, biochemical, TR-FRET, bovine 14-3-3 zeta. TR-FRET 14-3-3zeta/Dy647-pBad peptide displacement, 1 h. inhibition, % at 21.7 µM. hit rate 0.71% among 220,000;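 active = inhibition above about 70%, limit read from the data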
UBC9 SUMO inh = inhibitors of in vitro SUMOylation cascade, primary screen, biochemical, HTRF, uHTS | SUMO-conjugating enzyme UBC9 (Homo sapiens), P63279 | HTRF SUMOylation assay, SAE1/SAE2 + UBC9 | inhibition, % at 35 µM | hit rate 0.36% among 290,000 | AID 2006, 2009; in the data active = inhibition above about 50%, passing the limit was not always enough
eIF4E 4G PPI = eIF4E–eIF4G protein interaction inhibitors, primary screen, biochemical, uHTS, TR-FRET, eIF4GI fragment; Eukaryotic translation initiation factor 4E (Mus musculus) + Eukaryotic translation …; TR-FRET eIF4E-eIF4GI(517-606) binding, 2 h; inhibition, % at 21.7 µM; hit rate 0.37% among 220,000
p97 confirm = p97 ATPase inhibitors, retest, confirmation, biochemical | hit rate 44% among 760 | recombinant p97 ATPase, Kinase-Glo ATP luminescence | AID 1517, 2009 | shares compounds with p97 ATPase inh | inhibition, % at 8 µM;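 active = percent inhibition of p97 ATPase above a set limit, the primary screen's mean plus 3 SD, cut at about 15% in these data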
Of the large screens only hits and unclear results are named; the others gave an inactive call (follow-up assays come after a bar, where shown). An excerpt weighted towards active compounds, which were near 1.6% of everything screened.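 The calls were made as follows, unless noted: active = inhibition above about 30% (limit read from the data); inactive = the rest.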

O=C(NCCC1CC1(Cl)Cl)Nc1ccccc1 (centres undefined)	p97 ATPase inh 23 | p97 confirm inactive
CCOC(=O)c1c(NC(=O)COC(=O)Cc2n[nH]c(=O)c3ccccc23)sc(C(=O)NC)c1C	none (no result: p97 ATPase inh, p47phox inh, 14-3-3 Bad inh, UBC9 SUMO inh, eIF4E 4G PPI)
Nc1c(C(=O)OCC2CCCO2)c2nc3ccccc3nc2n1C1CCCC1 (centres undefined)	p97 ATPase inh 17 (no result: p47phox inh, 14-3-3 Bad inh, eIF4E 4G PPI) | p97 confirm inactive
FC(F)(F)c1nnc2c(Sc3ccccn3)nc3ccccc3n12	p97 ATPase inh 19 | p97 confirm inactive
N#CC1=C(N)Oc2cc(Nc3ccccc3)ccc2C1c1ccncc1 (centres undefined)	p97 ATPase inh 20 | p97 confirm 33
CC(C)S(=O)(=O)c1nsc2nc(=O)c(/C=C3\C=Nc4ccccc43)c(N)n12	none
CCn1c(/C=C/N(C(C)=O)c2ccccc2)[n+](CCCS(=O)(=O)[O-])c2cc(Cl)c(Cl)cc21	p97 ATPase inh 18 | p97 confirm inactive
CCn1cc(S(=O)(=O)Nc2cccnc2)cn1	none (no result: p97 ATPase inh, p47phox inh, 14-3-3 Bad inh, eIF4E 4G PPI)
Cc1ccc(-n2c(O)c(C=NC3CCS(=O)(=O)C3)c3ccccc3c2=O)cc1C (centres undefined)	none
Cc1cccc(OCCCC(=O)Nc2ccc(S(N)(=O)=O)cc2)c1	p97 ATPase inh 17 | p97 confirm inactive
Cc1ccccc1N1CCN(C2CCCN(C(=O)c3cn4cccc(C)c4n3)C2)CC1 (centres undefined)	none (no result: p97 ATPase inh, p47phox inh, 14-3-3 Bad inh, eIF4E 4G PPI)
O=C(NC(Cc1cccc(F)c1)C(=O)O)C1CCCCC1 (centres undefined)	none (no result: p97 ATPase inh, p47phox inh, 14-3-3 Bad inh, UBC9 SUMO inh, eIF4E 4G PPI)
O=C1S/C(=C\C=C\c2ccco2)C(=O)N1c1ccc(O)cc1	p97 ATPase inh 43 | p97 confirm inactive
CC1=Nc2ccccc2/C1=C/c1c(N)n2c(S(=O)(=O)C(C)C)nsc2nc1=O	p97 ATPase inh 22 | p97 confirm 36
CC(C)CC(=O)Nc1ccc2c3c(cccc13)CC2	none
O=C(Nc1ccc(Cl)cc1)c1cccs1	none
O=C(Cc1ccc(Cl)cc1)Nc1ccc(NC(=O)c2cccs2)cc1	p97 ATPase inh 15 | p97 confirm inactive
Cc1cc(/C=C2\SC(=S)NC2=O)c(C)[nH]1	p97 ATPase inh 15 | p97 confirm inactive
Cc1nc(SCc2cccnc2)[nH]c(=O)c1C	none (no result: p97 ATPase inh, p47phox inh, 14-3-3 Bad inh, eIF4E 4G PPI)
S=C1Cc2ccccc2N1	p97 ATPase inh 32, UBC9 SUMO inh 60 | p97 confirm 67
CCCOc1ccc(/C(O)=C2\C(=O)C(=O)N(CCCN(C)C)C23C(=O)N(C)c2ccccc23)cc1 (centres undefined)	none (no result: p97 ATPase inh, p47phox inh, Tb MetRS inh, 14-3-3 Bad inh, eIF4E 4G PPI)
Cc1c(/C=N/Nc2nc3ccccc3[nH]2)c2ccccc2n1C	p97 ATPase inh 24 | p97 confirm 17
CCn1c(-c2ccccc2)c(C(=O)CCl)c2ccccc21	p97 ATPase inh 32 | p97 confirm 36
CC1=Nc2ccccc2/C1=C/c1c(N)n2c(S(=O)(=O)CC(C)C)nsc2nc1=O	p97 ATPase inh 18 | p97 confirm 39
O=C(NN1C(=O)/C(=C/C=C/c2ccco2)SC1=S)c1ccccc1O	p97 ATPase inh 55, 14-3-3 Bad inh 75, UBC9 SUMO inh 79, eIF4E 4G PPI 36 | p97 confirm 21
O=C(Nc1ccc(F)c(Cl)c1)C1Cc2c(-c3ccc4c(c3)OCO4)ccnc2O1 (centres undefined)	none (no result: p97 ATPase inh, p47phox inh, 14-3-3 Bad inh, UBC9 SUMO inh, eIF4E 4G PPI)
COc1ccc(CCN2C(=O)CCC2(C)c2nnnn2-c2ccc3c(c2)OCCO3)cc1OC (centres undefined)	none (no result: p97 ATPase inh, p47phox inh, 14-3-3 Bad inh, UBC9 SUMO inh, eIF4E 4G PPI)
CCOC(=O)C1(Cc2ccccc2)CCCN(Cc2ccncc2)C1 (centres undefined)	none
COc1ccc2nc3ccccc3nc2c1N	p97 ATPase inh 26 | p97 confirm inactive
O=C(Nc1cccc2nsnc12)c1ccc(-c2cccc(Cl)c2)o1	p97 ATPase inh 18, UBC9 SUMO inh 60 | p97 confirm inactive
CC(=O)N(/N=C1\Sc2ccccc2C1=O)c1cccc(C)c1	p97 ATPase inh 15 | p97 confirm 24
Cc1cc(C)cc(C(=O)Nc2ccc(N3CCN(C(=O)c4ccco4)CC3)cc2)c1	none (no result: p97 ATPase inh, p47phox inh, 14-3-3 Bad inh, eIF4E 4G PPI)
O=C1NCCCC2c3cc(O)c4ccccc4c3OC12N1CCCCC1 (centres undefined)	p97 ATPase inh 34, p47phox inh 30, UBC9 SUMO inh 56 (no result: Tb MetRS inh) | p97 confirm inactive
C[C@H](NS(=O)(=O)c1ccc2c(c1)OCCCO2)C(=O)N1CCN(Cc2ccc(C#N)cc2)CC1	none (no result: p97 ATPase inh, p47phox inh, 14-3-3 Bad inh, UBC9 SUMO inh, eIF4E 4G PPI)
Cc1cccc(NC(=O)NNC(=O)CCc2ccccc2)c1	none (no result: p97 ATPase inh, p47phox inh, 14-3-3 Bad inh, eIF4E 4G PPI)
O=C(NCC1CC1)Nc1ccccc1	none (no result: p97 ATPase inh, p47phox inh, 14-3-3 Bad inh, eIF4E 4G PPI)
COC(=O)/C=C1/S/C(=N/NC(=O)c2ccc(Cl)cc2Cl)NC1=O	p97 ATPase inh 22 | p97 confirm 21
CC1=Nc2ccc(C)cc2/C1=C/c1c(N)n2c(S(=O)(=O)C(C)C)nsc2nc1=O	none
COc1ccc(C(=O)c2[nH]c(N)c(C(=O)NCCc3c[nH]c4ccccc34)c2-c2ccc(C(F)(F)F)cc2)cc1	none (no result: p97 ATPase inh, p47phox inh, 14-3-3 Bad inh, UBC9 SUMO inh, eIF4E 4G PPI)
N#C/C(=C/c1ccco1)C(N)=S	p97 ATPase inh 27 | p97 confirm inactive
CC1(C(=O)Nc2ccc3c(c2)OCCO3)CN(S(C)(=O)=O)CC(=O)N1CCc1ccccc1F (centres undefined)	none (no result: p97 ATPase inh, p47phox inh, 14-3-3 Bad inh, UBC9 SUMO inh, eIF4E 4G PPI)
CC1=Nc2ccccc2/C1=C/c1sc(=N)n(-c2nccs2)c1O	p97 ATPase inh 29 | p97 confirm 36
CCC(Cc1ccccc1)NC(=O)CCn1cccc1 (centres undefined)	p97 ATPase inh 16 | p97 confirm inactive
Nc1nc(CCl)nc(Nc2ccc3ccccc3c2)n1	p97 ATPase inh 36 | p97 confirm 38
CCOC(=O)C1=C(c2ccccc2)NC(N)=NC1c1ccc(OCc2ccc(C(=O)OC)cc2)cc1 (centres undefined)	p97 ATPase inh 33, p47phox inh 84, 14-3-3 Bad inh 90 | p97 confirm 35
CCOc1ccccc1CN1C(=O)c2ccccc2C1C(=O)NC(C)CC (centres undefined)	p97 ATPase inh 19 | p97 confirm inactive
COc1cccc(C(=O)N2CCC[C@@H]2C(=O)N2CCC[C@H]2C(=O)NCc2ccncc2)c1	none (no result: p97 ATPase inh, p47phox inh, 14-3-3 Bad inh, UBC9 SUMO inh, eIF4E 4G PPI)
CCOC(=O)C1CCCCN1S(=O)(=O)c1ccc2c(c1)CC(C)N2C(=O)C1CCC1 (centres undefined)	none (no result: p97 ATPase inh, p47phox inh, 14-3-3 Bad inh, eIF4E 4G PPI)
Cc1cccc(C)c1NC(=O)C(c1cc2ccccc2o1)N1CCN(C)CC1 (centres undefined)	none (no result: p97 ATPase inh, p47phox inh, 14-3-3 Bad inh, UBC9 SUMO inh, eIF4E 4G PPI)
CC[C@@]1(O)C(=O)OCc2c1cc1n(c2=O)Cc2cc3c(CN(C)C)c(O)ccc3nc2-1	none (no result: p97 ATPase inh, p47phox inh, 14-3-3 Bad inh, UBC9 SUMO inh, eIF4E 4G PPI)
Cc1cc(/C=C2\SC(=S)NC2=O)c(C)n1-c1cccc(O)c1	p97 ATPase inh 18 | p97 confirm 16
O=C(NCc1ccccc1)C(c1ccco1)N(C(=O)c1csnn1)C1CC1 (centres undefined)	none (no result: p97 ATPase inh, p47phox inh, 14-3-3 Bad inh, eIF4E 4G PPI)
